Laboratory results published in ChEMBL document CHEMBL1126655, “Synthesis and antiviral activity of novel isonucleoside analogs” (J Med Chem, 1993).

How the values were obtained:
Mus musculus [1] = assay: Day of death in lethal test against herpes simplex virus type-1 at 50 mg/kg/day; type: ADME, organism-based; details: in vivo
How it was run: (§1)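 Female Swiss-Webster mice (20–23 g, 10 per group) were infected ip with 10^3 PFU HSV-1 Schooler in 0.3% BSA-PBS. Drug was given sc twice daily in PBS, starting 1 h postinfection, for 5 days. Survival was followed for 21 days. Mean day of death of dead animals was compared with placebo-treated infected controls by Student's t-test.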

Mus musculus [2] = assay: Number of survivors against Herpes simplex virus type-2 infection in mice at 12.5 mg/kg/day out of total 10 tested; type: functional
How it was run: (§2)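 Female Swiss-Webster mice (20–23 g, 10 per group) were infected ip with 10^6 PFU HSV-2 Curtis in 0.3% BSA-PBS. Dosing was sc twice daily in PBS from 1 h postinfection for 5 days. Survival was recorded over 21 days. Mean day of death was computed for dead mice and compared with placebo-treated infected controls by Student's t-test.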

Mus musculus [3] = assay: Number of survivors against Herpes simplex virus type-2 infection in mice at 25 mg/kg/day out of total 10 tested; type: functional
How it was run: (§3)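 Female Swiss-Webster mice (20–23 g), 10 per group, infected intraperitoneally with 10^6 PFU HSV-2 strain Curtis (Vero freeze-thaw extract) in 0.3% BSA-PBS. Drug given subcutaneously in PBS twice daily from 1 h postinfection for 5 days, doses 12.5–200 mg/kg/day. Survival followed 21 days; PD50 by probit analysis; mean day of death by Student's t-test versus placebo.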

Mus musculus [4] = assay: Day of death in lethal test against herpes simplex virus type-1 at 100 mg/kg/day; type: ADME, organism-based; details: in vivo; how it was run: as §1
Human alphaherpesvirus 1 [5] = assay: Antiviral activity against Herpes simplex virus-1 (thymidine kinase deficient strains isolated as BVaraU resistant mutants of HSV-1 (KOS)); type: functional; details: read-out: ID50 (the source's name)
How it was run: (§4)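 WI-38 monolayers were infected, with virus adsorbed for 1–2 h. They were then overlaid with EMEM maintenance medium (1% carboxymethyl cellulose, 2.5% FBS) containing duplicate drug dilutions. Monolayers were stained after 4–6 days at 37 °C. ID50 was taken as the concentration giving 50% plaque reduction versus virus controls. Titrations were done in duplicate.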

Human alphaherpesvirus 2 = assay: Antiviral activity against Herpes simplex virus-2 (thymidine kinase deficient strains isolated as BVaraU resistant mutants of HSV-1 (KOS)); type: functional; details: read-out: ID50 (the source's name)
Mus musculus [6] = assay: Day of death in lethal test against herpes simplex virus type-2 at 12.5 mg/kg/day; type: ADME, organism-based; details: in vivo; how it was run: as §2
Mus musculus [7] = assay: Day of death in lethal test against herpes simplex virus type-1 at 25 mg/kg/day; type: ADME, organism-based; details: in vivo; how it was run: as §1
Mus musculus [8] = assay: Number of survivors against Herpes simplex virus type-1 infection in mice at 150 mg/kg/day out of total 10 tested; type: ADME, organism-based; details: in vivo; how it was run: as §1
Mus musculus [9] = assay: Day of death in lethal test against herpes simplex virus type-1 at 12.5 mg/kg/day; type: ADME, organism-based; details: in vivo; how it was run: as §1
Mus musculus [10] = assay: Protective dose against Herpes simplex virus type type -2 infection in mice at 200 mg/kg; type: functional; details: read-out: PD50; how it was run: as §3
Mus musculus [11] = assay: Day of death in lethal test against herpes simplex virus type-2 at 25 mg/kg/day; type: ADME, organism-based; details: in vivo; how it was run: as §2
Mus musculus [12] = assay: Number of survivors against Herpes simplex virus type-1 infection in mice at 25 mg/kg/day out of total 10 tested; type: functional; how it was run: as §1
Mus musculus [13] = assay: Day of death in lethal test against herpes simplex virus type-2 at 100 mg/kg/day; type: ADME, organism-based; details: in vivo; how it was run: as §2
Mus musculus [14] = assay: Day of death in lethal test against herpes simplex virus type-2 at 50 mg/kg/day; type: ADME, organism-based; details: in vivo; how it was run: as §2
Vaccinia virus = assay: Antiviral activity against vaccinia virus (CL strain); type: functional; details: Orthopoxvirus vaccinia; read-out: ID50 (the source's name)
[15] = Antiviral activity against Herpes simplex virus-1 (KOS strain); type: functional; details: Human alphaherpesvirus 1; read-out: ID50 (the source's name); how it was run: as §4
Human betaherpesvirus 5 = assay: Antiviral activity against Human cytomegalovirus (AD169 strain); type: functional; details: read-out: ID50 (the source's name); how it was run: as §4
Mus musculus [16] = assay: Protective dose against Herpes simplex virus type type -1 infection in mice at 200 mg/kg; type: functional; details: read-out: PD50
How it was run: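 Female Swiss-Webster mice (20–23 g), 10 per group, infected intraperitoneally with 10^3 PFU HSV-1 strain Schooler (Vero freeze-thaw extract) in 0.3% BSA-PBS. Subcutaneous dosing in PBS twice daily from 1 h postinfection for 5 days, 12.5–200 mg/kg/day. Survival scored over 21 days; PD50 from survival by probit analysis.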

WI-38 = assay: Tested for growth inhibition againstWI-38 cells; type: functional; details: Homo sapiens, read-out: ID50 (the source's name)
How it was run: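 WI-38 cells seeded at 1.2 × 10^6 per well, incubated overnight at 37 °C, then refed with growth medium (EMEM, 10% FBS) holding serial drug dilutions or none, for 3 more days at 37 °C. Quadruplicate cultures per concentration trypsinized and counted daily for viable cells by trypan blue exclusion.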

Mus musculus [17] = assay: Number of survivors against Herpes simplex virus type-1 infection in mice at 100 mg/kg/day out of total 10 tested; type: functional; how it was run: as §1
Mus musculus [18] = assay: Number of survivors against Herpes simplex virus type-1 infection in mice at 200 mg/kg/day out of total 10 tested; type: functional; how it was run: as §1
Mus musculus [19] = assay: Number of survivors against Herpes simplex virus type-2 infection in mice at 200 mg/kg/day out of total 10 tested; type: functional; how it was run: as §2
Mus musculus [20] = assay: Number of survivors against Herpes simplex virus type-2 infection in mice at 100 mg/kg/day out of total 10 tested; type: functional; how it was run: as §2
Human alphaherpesvirus 3 = assay: Antiviral activity against Varicella zoster virus (Ellen strain); type: functional; details: read-out: ID50 (the source's name); how it was run: as §4
Mus musculus [21] = assay: Day of death in lethal test against herpes simplex virus type-1 at 150 mg/kg/day; type: functional; how it was run: as §1
Human alphaherpesvirus 1 [22] = assay: Antiviral activity against Herpes simplex virus-1 (Schooler); type: functional; details: read-out: ID50 (the source's name); how it was run: as §4

## Nc1nc(O)c2ncn([C@@H]3CO[C@H](CO)[C@H]3CO)c2n1
Mus musculus [1]
  Mean day of death: 10.1
Mus musculus [2]
  No. of survivors: 0
Mus musculus [3]
  No. of survivors: 6
Mus musculus [4]
  Mean day of death: 14.7
Human alphaherpesvirus 1 [5]
  IC50: 180 µM
Human alphaherpesvirus 2
  IC50: 180 µM
Mus musculus [6]
  Mean day of death: 10.3
Mus musculus [7]
  Mean day of death: 9.1
Mus musculus [8]
  No. of survivors: 7
Mus musculus [9]
  Mean day of death: 9.6
Mus musculus [10]
  ED50: 52 mg/kg/day
Mus musculus [11]
  Mean day of death: 12.5
Mus musculus [12]
  No. of survivors: 2
Mus musculus [13]
  Mean day of death: 12.2
Mus musculus [14]
  Mean day of death: 10.9
Vaccinia virus
  IC50: > 360 µM
[15]
  IC50: 7 µM
Human betaherpesvirus 5
  IC50: > 360 µM
Mus musculus [16]
  ED50: 84 mg/kg/day
WI-38
  IC50: > 700 µM
Mus musculus [17]
  No. of survivors: 6
Mus musculus [18]
  No. of survivors: 9
Mus musculus [19]
  No. of survivors: 9
Mus musculus [20]
  No. of survivors: 6
Human alphaherpesvirus 3
  IC50: 40 µM
Mus musculus [21]
  Mean day of death: 12.3
Human alphaherpesvirus 1 [22]
  IC50: 18 µM
